Results pooled from the literature.
Each line is one published result; the experiments were not run side by side.
Target: Serine/threonine-protein kinase RIO1 (RIOK1, Homo sapiens, UniProt Q9BRS2)
One construct used (Q9BRS2 1-568): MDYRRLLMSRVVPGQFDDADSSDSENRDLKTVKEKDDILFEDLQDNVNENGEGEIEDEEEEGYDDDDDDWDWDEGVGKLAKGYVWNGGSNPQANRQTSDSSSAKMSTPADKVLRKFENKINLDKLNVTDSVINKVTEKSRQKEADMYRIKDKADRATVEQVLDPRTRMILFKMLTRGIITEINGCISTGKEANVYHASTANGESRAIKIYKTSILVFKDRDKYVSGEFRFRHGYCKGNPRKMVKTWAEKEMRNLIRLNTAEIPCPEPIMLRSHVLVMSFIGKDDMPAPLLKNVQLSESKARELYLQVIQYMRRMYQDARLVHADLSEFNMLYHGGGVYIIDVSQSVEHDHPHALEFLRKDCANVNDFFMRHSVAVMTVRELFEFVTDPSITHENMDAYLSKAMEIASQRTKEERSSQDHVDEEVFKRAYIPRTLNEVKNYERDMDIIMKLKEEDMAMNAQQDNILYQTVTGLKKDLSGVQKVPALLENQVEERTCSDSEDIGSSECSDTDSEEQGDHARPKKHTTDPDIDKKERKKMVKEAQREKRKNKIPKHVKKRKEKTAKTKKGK

SMILES | test | conditions | remaining binding [%]
C[C@@H](c1ccc(-n2cnc3c(N)ncnc32)cc1)N1CCc2nn(C)c(Cc3ccccc3)c2C1=O | binding, competition with immobilised ligand | 0.1 µM | 69
COc1ncc2cc3ccccc3nc2c1C#N | cell-free assay, competition with immobilised ligand | 5 µM | 93
COc1ccc2cc(OCC3(C(=O)O)CN(C(=O)c4ccc(F)cc4)C3)ccc2c1 | cell-free assay, competition with immobilised ligand | 1 µM | 100
CN(CCCC(F)(F)F)c1nccc(-c2cnn3ncccc23)n1 | binding | 1 µM | 100
Nc1ncc2c(n1)-c1c([nH]c3ccc(C#CC4CC4)cc13)CCCC2 | binding, competition with immobilised ligand | 1 µM | 80
COc1cnc(Nc2cccc(S(N)(=O)=O)c2)nc1N1CCN(c2ccccc2)C(=O)C1 | binding, competition with immobilised ligand | 1 µM | 49
c1cncc(-c2cccc(Nc3nccc(NC4CCCCC4)n3)c2)c1 | binding, competition with immobilised ligand | 10 µM | 26
O=C(Nc1c[nH]nc1C(=O)NC1CCNCC1)c1cc(F)cc(F)c1 | binding, competition with immobilised ligand | 1 µM | 68
N[C@@H]1CCN(c2nccc(-c3cnn4ncccc34)n2)C1 | binding | 1 µM | 96
Cn1cc(Cl)c2c(Oc3c(F)cc(Nc4cc(Cl)nc(N)n4)cc3F)ccnc21 | cell-free assay, competition with immobilised ligand | 0.1 µM | 100
COc1ccnn2ncc(-c3ccnc(N(C)C)n3)c12 | binding | 1 µM | 100
O=C(c1ccc(Nc2ncc(Cl)c(-c3cc4ccccc4s3)n2)cc1)N1CCC(N2CCCC2)CC1 | binding, competition with immobilised ligand | 1 µM | 0
N#Cc1ccc(Nc2ccc3[nH]c(=O)[nH]c3c2)c(Cl)c1 | cell-free assay, competition with immobilised ligand | 1 µM | 100
C[C@H]1CCN(c2nccc(-c3cnn4ncccc34)n2)C1 | binding | 1 µM | 62
O=C(NCCCN1CCOCC1)c1ccc(Nc2ncc(Cl)c(-c3ccc(Cl)s3)n2)cc1 | binding, competition with immobilised ligand | 1 µM | 0.05
CN(C)c1ncc(F)c(-c2cnn3ncccc23)n1 | binding | 1 µM | 100
CN(C)C(=O)Cn1cc(-c2nc(C3(c4ccc(-c5cnc(N)nc5)cc4)CC3)no2)cn1 | cell-free assay, competition with immobilised ligand | 1 µM | 100
CNC(=O)[C@@H]1CC[C@@H](n2c(-c3ccc4cnccc4c3)nc3ccc(C(=O)NCc4cccc(C(N)=O)c4)cc32)C1 | binding, competition with immobilised ligand | 1 µM | 100
O=S(=O)(NC1CCC(c2cc(F)ccc2F)(S(=O)(=O)c2ccc(Cl)cc2)CC1)C(F)(F)F (stereo not shown) | cell-free assay, competition with immobilised ligand | 1 µM | 98
O=C(NCCCN1CCOCC1)c1ccc(Nc2nccc(-c3cc4ccccc4s3)n2)cc1 | binding, competition with immobilised ligand | 1 µM | 0.1
C[C@@H]1CN(c2cc(-c3n[nH]c4ccc(OC5(C)CC5)cc34)ncn2)C[C@H](C)O1 | cell-free assay, competition with immobilised ligand | 0.1 µM | 100
F[C@@H]1CCN(c2nccc(-c3cnn4ncccc34)n2)C1 | binding | 1 µM | 93
